This note sets out measurements from ChEMBL document CHEMBL4823271, “Synthesis and structure-activity relationship of new chalcone linked 5-phenyl-3-isoxazolecarboxylic acid methyl esters potentially active against drug resistant Mycobacterium tuberculosis” (Eur J Med Chem, 2021).

The subject of data set [1] is Mycobacterium tuberculosis. The data set is described as follows: Antitubercular activity against Mycobacterium tuberculosis H37Rv assessed as bacterial growth inhibition after 7 days by broth microdilution assay. It counts as functional. The settings on record: 168 h, dose 0.03-64 µg/ml, time 7 day. In short, it runs like this: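 Compounds were tested in broth microdilution from 64 downward, incubated 37 °C for 7 days, then resazurin (PrestoBlue) added. MIC is the lowest concentration preventing the blue-to-pink change, run in triplicate, reporting the value obtained at least twice of three.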
On the technique in general: In broth dilution the organism is exposed to a series of concentrations in liquid medium.

Data set [2] has as its system Mycobacteroides abscessus. Briefly: Antimycobacterial activity against Mycobacterium abscessus ATCC 19977 assessed as visible growth inhibition incubated for 16 to 18 hrs. It counts as functional, organism-based. Conditions: time 16-18 hrs.
The test system of data set [3] is Mycolicibacterium fortuitum. The data set is described as follows: Antimycobacterial activity against Mycobacterium fortuitum ATCC 6841 assessed as visible growth inhibition incubated for 16 to 18 hrs. It counts as functional, organism-based. Conditions: time 16-18 hrs.
The test system of the next data set is Mycobacteroides chelonae. Briefly: Antimycobacterial activity against Mycobacterium chelonae ATCC 35752 assessed as visible growth inhibition incubated for 16 to 18 hrs. It counts as functional, organism-based. The settings on record: time 16-18 hrs.
Data set [4] can be described thus: Cytotoxicity against African green monkey vero cells assessed as reduction in cell viability measured after 72 hrs by MTT assay. It counts as cell-based. Conditions: chlorocebus sabaeus. In short, it runs like this:
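Vero cells seeded at ~10³ cells/well and grown 24 h at 37 °C, 5% CO₂, then exposed to compound (100 to 5 mg/l) for 72 h. MTT was added […] for 4 h and formazan dissolved in DMSO. CC50 is the lowest concentration giving 50% viability reduction. Doxorubicin was the positive control, run in triplicate.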
Background: Formazan colour is commonly taken as a measure of viable cells.

The nature of data set [5]: Selectivity index, ratio of CC50 for African green monkey Vero cells to MIC for Antitubercular activity against Mycobacterium tuberculosis H37Rv. It counts as toxicity. Conditions: read-out: Selectivity Index. The method in brief:
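Selectivity index calculated as Vero CC50 (MTT, 72 h) divided by the H37Rv MIC from the resazurin broth microdilution assay.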

≈ marks a conversion by molar mass, not a printed value. Calls of active or inactive are those of the source. No cut-off for these calls is given here.

Take `O=C(O)c1ccc(C(=O)/C=C/c2ccc3ccccc3c2)cc1`: the MIC in data set [1] came to 0.5 µg/mL (≈ 1.65 µM).
Still for that read-out and setting: under `CCOC(=O)c1cc(-c2cccc(OCc3cccc(C(F)(F)F)c3)c2)on1` stands 0.23 µg/mL (≈ 0.588 µM).
Turning to `COC(=O)c1cc(-c2cccc(NC(=O)c3ccc(/C=C/C(=O)c4cccs4)cc3)c2)on1`, the MIC in data set [1] was 32 µg/mL (≈ 69.8 µM). The result (in data set [2]; in data set [3]; in the data set with Mycobacteroides chelonae) was inactive.
`O=C(O)c1ccc(/C=C/C(=O)c2ccc(Cl)cc2)cc1`: in data set [1], the MIC amounted to 4 µg/mL (≈ 14 µM). For the same compound, the CC50 at 72 h in data set [4] was under 10 µg/mL. Moreover, the selectivity ratio in data set [5] is under 10.
Regarding `COC(=O)c1cc(-c2cccc(NC(=O)c3ccc(/C=C/C(=O)c4ccc(OC)cc4)cc3)c2)on1`, the MIC in data set [1] was 4 µg/mL (≈ 8.29 µM). In data set [4], the CC50 at 72 h was over 10 µg/mL. In data set [5], the selectivity ratio is over 2.5. Moreover, the outcome (in data set [2]; in data set [3]; in the data set on Mycobacteroides chelonae) was inactive.
As for `COC(=O)c1cc(-c2cccc(NC(=O)c3ccc(/C=C/C(=O)c4ccc(OC)c([N+](=O)[O-])c4)cc3)c2)on1`, the MIC in data set [1] was found to be 1 µg/mL (≈ 1.9 µM). In data set [4], the CC50 at 72 h is over 40 µg/mL. Moreover, the selectivity ratio in data set [5] is over 40. Further, the result (in data set [2]; in data set [3]; in the data set on Mycobacteroides chelonae) was inactive.
Turning to `COC(=O)c1cc(-c2cccc(NC(=O)c3ccc(/C=C/C(=O)c4cc(OC)c(OC)c(OC)c4)cc3)c2)on1`, in data set [1], the MIC is 1 µg/mL (≈ 1.84 µM). For the same compound, the CC50 at 72 h in data set [4] is over 50 µg/mL. In addition, the selectivity ratio in data set [5] was over 50. The result (in data set [2]; in data set [3]; with Mycobacteroides chelonae) was inactive.
`COC(=O)c1cc(-c2cccc(NC(=O)c3ccc(/C=C/C(=O)c4cccnc4)cc3)c2)on1`: in data set [1], the minimal inhibitory concentration (MIC) is 64 µg/mL (≈ 141 µM). The result (in data set [2]; in data set [3]; with Mycobacteroides chelonae) was inactive.
As to `COC(=O)c1cc(-c2cccc(NC(=O)c3ccc(/C=C/C(=O)c4ccc(C)c([N+](=O)[O-])c4)cc3)c2)on1`, in data set [1], the MIC turned out to be 4 µg/mL (≈ 7.82 µM). Further, in data set [4], the CC50 at 72 h is over 80 µg/mL. Also, the selectivity ratio in data set [5] was over 20. Also, the outcome (in data set [2]; in data set [3]; with Mycobacteroides chelonae) was inactive.
Consider `COC(=O)c1cc(-c2cccc(NC(=O)c3ccc(/C=C/C(=O)c4ccccc4)cc3)c2)on1`, for which the MIC in data set [1] stood at 1 µg/mL (≈ 2.21 µM). The CC50 at 72 h in data set [4] is over 50 µg/mL. Also, in data set [5], the selectivity ratio was over 50. Further, the result (in data set [2]; in data set [3]; in the data set with Mycobacteroides chelonae) was inactive.
Regarding `CCOC(=O)c1cc(COc2cc(C(F)(F)F)nc3cc(C(F)(F)F)cc(C(F)(F)F)c23)on1`, the MIC in data set [1] was determined as 0.39 µg/mL (≈ 0.776 µM).
For `COC(=O)c1cc(-c2cccc(NC(=O)c3ccc(/C=C/C(=O)c4ccccc4OC)cc3)c2)on1`, in data set [1], the MIC was determined as 1 µg/mL (≈ 2.07 µM). Moreover, in data set [4], the CC50 at 72 h is over 40 µg/mL. Moreover, the selectivity ratio in data set [5] was over 40. Further, the outcome (in data set [2]; in data set [3]; in the data set on Mycobacteroides chelonae) was inactive.
On to `COC(=O)c1cc(-c2cccc(NC(=O)c3ccc(/C=C/C(=O)c4cccc(F)c4)cc3)c2)on1`, for which the MIC in data set [1] worked out at 2 µg/mL (≈ 4.25 µM). In addition, the CC50 at 72 h in data set [4] is over 40 µg/mL. In addition, the selectivity ratio in data set [5] was over 20. The result (in data set [2]; in data set [3]; in the data set with Mycobacteroides chelonae) was inactive.
Take `COC(=O)c1cc(-c2cccc(NC(=O)c3ccc(/C=C/C(=O)c4ccc(F)cc4)cc3)c2)on1`: the MIC in data set [1] amounted to 4 µg/mL (≈ 8.5 µM). The CC50 at 72 h in data set [4] is over 20 µg/mL. In data set [5], the selectivity ratio is over 5. Also, the outcome (in data set [2]; in data set [3]; with Mycobacteroides chelonae) was inactive.
`COC(=O)c1cc(-c2cccc(NC(=O)c3ccc(/C=C/C(=O)c4cccc([N+](=O)[O-])c4)cc3)c2)on1`: the MIC in data set [1] was 2 µg/mL (≈ 4.02 µM). Besides, in data set [4], the CC50 at 72 h is over 40 µg/mL. In data set [5], the selectivity ratio was over 20. In addition, the outcome (in data set [2]; in data set [3]; in the data set with Mycobacteroides chelonae) was inactive.
As to `COc1ccc(OC)c(/C=C/C(=O)c2ccc(Nc3ccnc4cc(Cl)ccc34)cc2)c1`, the MIC in data set [1] was found to be 3.12 µg/mL (≈ 7.01 µM).
As for `COC(=O)c1cc(-c2cccc(NC(=O)c3ccc(/C=C/C(=O)c4ccc(Br)cc4)cc3)c2)on1`, the MIC in data set [1] was 1 µg/mL (≈ 1.88 µM). Also, the CC50 at 72 h in data set [4] was over 20 µg/mL. Besides, in data set [5], the selectivity ratio is over 2. The outcome (in data set [2]; in data set [3]; in the data set on Mycobacteroides chelonae) was inactive.
`CC(C)Cc1ccc(C(=O)/C=C/c2ccc(C(=O)O)cc2)cc1`: in data set [1], the MIC amounted to 32 µg/mL (≈ 104 µM). The CC50 at 72 h in data set [4] is under 10 µg/mL. Also, the selectivity ratio in data set [5] is under 10.
`COC(=O)c1cc(-c2cccc(NC(=O)c3ccc(/C=C/C(=O)c4ccc(OC)c(OC)c4)cc3)c2)on1`: in data set [1], the minimum inhibitory concentration (MIC) was 1 µg/mL (≈ 1.95 µM). Further, in data set [4], the CC50 at 72 h was over 50 µg/mL. Besides, the selectivity ratio in data set [5] was over 50. The outcome (in data set [2]; in data set [3]; with Mycobacteroides chelonae) was inactive.
Regarding `COC(=O)c1cc(-c2cccc(NC(=O)c3ccc(/C=C/C(=O)c4ccccc4O)cc3)c2)on1`, the MIC in data set [1] turned out to be 16 µg/mL (≈ 34.2 µM). Further, the outcome (in data set [2]; in data set [3]; in the data set with Mycobacteroides chelonae) was inactive.
Turning to `CCOC(=O)c1cc(-c2cccc(NC(=O)c3cccc(C(F)(F)F)c3)c2)on1`, the MIC in data set [1] came to 64 µg/mL (≈ 158 µM).
Regarding `Cc1ccc(Nc2nc(-c3cc(C(=O)Nc4ccccn4)no3)c(C)s2)cc1`, in data set [1], the MIC90 stood at 0.06 µg/mL (≈ 0.153 µM).
Take `O=C(/C=C/c1ccc([N+](=O)[O-])o1)c1ccc(N2CCCCC2)cc1`: the MIC in data set [1] came to 0.06 µg/mL (≈ 0.184 µM).
Turning to `COC(=O)c1cc(-c2cccc(NC(=O)/C=C/c3ccc(Cl)cc3)c2)on1`, in data set [1], the minimum inhibitory concentration (MIC) came out at 2 µg/mL (≈ 5.22 µM). Also, the result (in data set [2]; in data set [3]; with Mycobacteroides chelonae) was inactive.
Turning to `COC(=O)[C@H](NC(=O)c1cc(COc2ccc3sc(C)nc3c2)on1)c1ccccc1`, the minimum inhibitory concentration (MIC) in data set [1] was determined as 0.61 µg/mL (≈ 1.39 µM).
With `CCOC(=O)c1nnn(-c2cccc(NC(=O)c3ccc(/C=C/C(=O)c4ccc(Cl)cc4)cc3)c2)c1C`, in data set [1], the MIC is over 64 µg/mL. The outcome in data set [2] was inactive.
In the case of `COC(=O)c1cc(-c2cccc(NC(=O)c3ccc(/C=C/C(=O)c4ccc(O)cc4)cc3)c2)on1`, in data set [1], the MIC is over 64 µg/mL. The outcome (in data set [2]; in data set [3]; with Mycobacteroides chelonae) was inactive.
As to `O=C(/C=C/c1ccc(-n2ccnc2)cc1)c1ccc(OCc2cc(F)ccc2F)cc1`, in data set [1], the MIC was determined as 0.78 µg/mL (≈ 1.87 µM).
On the same count and under the same terms, the value for `O=C(/C=C/c1c[nH]c2ccccc12)c1cccs1` was 49.9 µg/mL (≈ 197 µM).
For `CCCOc1ccc(C(=O)/C=C/c2ccc(C(=O)O)cc2)cc1`, the MIC in data set [1] stood at 32 µg/mL (≈ 103 µM). Moreover, the CC50 at 72 h in data set [4] was under 10 µg/mL. The selectivity ratio in data set [5] was under 10.

Broadly, the MIC is the lowest concentration that inhibits growth of the organism. Broadly, the CC50 is the concentration giving 50% cytotoxicity. As a reminder, the MIC90 is the lowest concentration that inhibits either 90% of growth or 90% of the strains tested, depending on the study.
